In ChEMBL document CHEMBL2016541, “Synthesis and biological evaluation of isoxazolo[4,5-d]pyridazin-4-(5H)-one analogues as potent anti-inflammatory agents” (Bioorg Med Chem, 2012):

Assays:
[1] = biological target: T1, Prostaglandin G/H synthase 2 (Homo sapiens, UniProt P35354); assay: Inhibition of human recombinant COX2 by fluorescence assay
T1 sequence (P35354 whole entry): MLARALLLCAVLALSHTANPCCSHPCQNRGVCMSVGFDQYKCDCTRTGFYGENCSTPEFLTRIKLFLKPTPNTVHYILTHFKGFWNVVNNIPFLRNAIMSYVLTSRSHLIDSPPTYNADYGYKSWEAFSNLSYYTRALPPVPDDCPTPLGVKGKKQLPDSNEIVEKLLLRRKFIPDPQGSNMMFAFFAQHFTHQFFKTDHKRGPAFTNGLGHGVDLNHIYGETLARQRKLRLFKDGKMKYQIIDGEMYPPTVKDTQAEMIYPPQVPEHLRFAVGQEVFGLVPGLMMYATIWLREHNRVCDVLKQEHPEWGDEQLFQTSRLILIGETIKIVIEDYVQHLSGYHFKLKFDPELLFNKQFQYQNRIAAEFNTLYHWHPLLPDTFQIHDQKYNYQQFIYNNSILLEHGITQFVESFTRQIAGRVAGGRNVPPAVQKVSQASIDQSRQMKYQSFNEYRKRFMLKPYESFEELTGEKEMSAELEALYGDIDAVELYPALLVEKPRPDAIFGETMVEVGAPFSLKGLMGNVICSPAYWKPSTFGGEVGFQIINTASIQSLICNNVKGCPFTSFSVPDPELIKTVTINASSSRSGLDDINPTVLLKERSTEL

[2] = Inhibition of potato 5-LOX by EIA; design: species or system Solanum tuberosum
Procedure, shortened: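 Potato 5-LOX activity measured with an enzyme immunoassay (LOX assay kit). Mean of two determinations; deviation from the mean <10%.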

Rattus norvegicus [3] = assay: Antiinflammatory activity in rat assessed as inhibition of carrageenan-induced rat paw oedema at 30 mg/kg, po after 3 hrs; format: functional
Procedure, shortened: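 Carrageenan-induced paw edema in rats. Compounds given orally, suspended in 1% aqueous methylcellulose. Test compounds dosed at 0.14 mmol, equivalent to 30 mg/kg ibuprofen. […] Mean ± SEM, n = 4.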

Rattus norvegicus [4] = assay: Ulcerogenic activity in rat assessed as ulcer index at 30 mg/kg, po after 6 hrs; format: toxicity, organism-based; design: dose 30 mg/kg, route oral; settings: in vivo
Procedure, shortened: (§1)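 Rats fasted 24 h (water allowed), then dosed orally with 0.14 mmol/kg in 1.0 mL 1% methylcellulose; vehicle controls given. Euthanized by CO2 at 6 h. Stomachs opened along the greater curvature, rinsed, and ulcers measured under magnifier lenses. UI = summed ulcer length (mm) per stomach averaged over 4 rats; mean ± SEM; one-way ANOVA with Holm–Sidak.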

Rattus norvegicus [5] = assay: Ulcerogenic activity in rat assessed as ulcer index at 0.14 mmol/kg, po after 6 hrs; format: toxicity, organism-based; settings: in vivo; procedure, shortened: as §1
Rattus norvegicus [6] = assay: Antiinflammatory activity in rat assessed as inhibition of carrageenan-induced rat paw oedema at 0.14 mmol/kg, po after 3 hrs; format: functional
Procedure, shortened: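 Carrageenan-induced paw edema in rats. Compounds given orally, suspended in 1% aqueous methylcellulose. Test compounds dosed at 0.14 mmol, equivalent to 30 mg/kg ibuprofen. Mean ± SEM, n = 4.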

IC50 [1] [µM] | IC50 [2] [µM] | SMILES | UI (Rattus norvegicus [5]) [mm] | also measured
> 100 | 46.2 | COc1ccc(Cc2nn(Cc3nnc(Nc4ccccc4)s3)c(=O)c3c(C)noc23)cc1 | – | –
– | – | CC(C)Cc1ccc(C(C)C(=O)O)cc1 (stereo not drawn) [IBUPROFEN] | – | inhibition in vivo at 30 mg/kg (Rattus norvegicus [3]): 18.5%; UI (Rattus norvegicus [4]): 7 mm
– | – | COc1ccc(Cc2nn(Cc3n[nH]c(=S)n3C)c(=O)c3c(C)noc23)cc1 | 0.25 | –
> 100 | 16.5 | Cc1noc2c(Cc3ccc([N+](=O)[O-])cc3)nn(Cc3n[nH]c(=S)n3-c3ccccc3)c(=O)c12 | – | –
> 100 | 72.8 | CCNc1nnc(Cn2nc(Cc3ccccc3)c3onc(C)c3c2=O)s1 | – | –
– | 4 | O=C(O)/C=C/c1ccc(O)c(O)c1 [CAFFEIC ACID] | – | –
> 100 | 45.1 | Cc1noc2c(Cc3ccccc3)nn(Cc3n[nH]c(=S)n3-c3ccccc3)c(=O)c12 | – | –
– | 1.1 | CC(c1cc2ccccc2s1)N(O)C(N)=O (stereo not drawn) [ZILEUTON] | – | –
9.2 | 14.8 | CCn1c(Cn2nc(Cc3ccc([N+](=O)[O-])cc3)c3onc(C)c3c2=O)n[nH]c1=S | 0 | inhibition in vivo at 140 µmol/kg (Rattus norvegicus [6]): 38%
– | – | CNc1nnc(Cn2nc(Cc3ccc([N+](=O)[O-])cc3)c3onc(C)c3c2=O)s1 | 0.75 | –
– | – | Cc1noc2c(Cc3ccccc3)nn(Cc3nnc(Nc4ccccc4)s3)c(=O)c12 | 0.5 | –
– | – | Cc1noc2c(Cc3ccc([N+](=O)[O-])cc3)nn(Cc3n[nH]c(=S)n3C)c(=O)c12 | 0.25 | –
– | – | COc1ccc(Cc2nn(Cc3n[nH]c(=S)n3-c3ccccc3)c(=O)c3c(C)noc23)cc1 | 0 | –
2.2 | 8.6 | CCn1c(Cn2nc(Cc3ccc(OC)cc3)c3onc(C)c3c2=O)n[nH]c1=S | – | –
